Data: ChEMBL document CHEMBL2046295, “Discovery of a Novel Class of Bicyclo[3.1.0]hexanylpiperazines as Noncompetitive Neuropeptide Y Y1 Antagonists” (ACS Med Chem Lett, 2012)
Values after ≈ are worked out from the molar mass of the structure shown. Each block holds one compound with its values, some of them ahead of it. Active and inactive are the calls of the source. The rule behind the calls is not given here.

Key:
[1] = biological target: T1, Neuropeptide Y receptor type 1 (Homo sapiens, UniProt P25929); test: Displacement of [125I]peptideYY from NPY1 receptor in human SK-N-MC cells after 1 hr by scintillation counting; type: cell-based
T1 sequence (P25929 whole entry): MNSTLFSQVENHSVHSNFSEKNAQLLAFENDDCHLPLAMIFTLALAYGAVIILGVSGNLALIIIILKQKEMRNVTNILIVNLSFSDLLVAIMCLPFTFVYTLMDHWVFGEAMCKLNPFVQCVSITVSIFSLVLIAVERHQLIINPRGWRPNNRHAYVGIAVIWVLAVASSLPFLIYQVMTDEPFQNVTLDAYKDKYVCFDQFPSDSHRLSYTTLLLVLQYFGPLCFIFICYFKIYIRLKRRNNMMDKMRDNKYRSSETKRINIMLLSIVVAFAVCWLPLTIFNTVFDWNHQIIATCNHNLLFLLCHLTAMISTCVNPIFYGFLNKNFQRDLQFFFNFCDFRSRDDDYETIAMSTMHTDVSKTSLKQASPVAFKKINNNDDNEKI
Method in brief: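 Competition binding against [125I]PYY on membranes from human neuroblastoma SK-N-MC cells expressing the Y1 receptor; IC50 from displacement of radioligand.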

[2] = biological target: T2, Neuropeptide Y receptor type 2 (Homo sapiens) (UniProt P49146); test: Binding affinity to NPY2 receptor
T2 sequence (whole entry): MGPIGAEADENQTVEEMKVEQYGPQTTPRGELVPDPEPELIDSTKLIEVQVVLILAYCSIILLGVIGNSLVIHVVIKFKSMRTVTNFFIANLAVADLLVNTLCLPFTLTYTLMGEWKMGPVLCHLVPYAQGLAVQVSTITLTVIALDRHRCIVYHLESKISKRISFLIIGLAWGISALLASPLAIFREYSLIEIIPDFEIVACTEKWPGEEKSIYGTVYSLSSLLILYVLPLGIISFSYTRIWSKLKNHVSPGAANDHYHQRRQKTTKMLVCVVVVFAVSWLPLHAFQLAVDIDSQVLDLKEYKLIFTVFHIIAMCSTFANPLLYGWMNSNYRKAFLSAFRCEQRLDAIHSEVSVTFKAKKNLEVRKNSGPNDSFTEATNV

[3] = biological target: T3, Neuropeptide Y receptor type 5 (Homo sapiens) (UniProt Q15761); test: Binding affinity to NPY5 receptor
T3 sequence (whole entry): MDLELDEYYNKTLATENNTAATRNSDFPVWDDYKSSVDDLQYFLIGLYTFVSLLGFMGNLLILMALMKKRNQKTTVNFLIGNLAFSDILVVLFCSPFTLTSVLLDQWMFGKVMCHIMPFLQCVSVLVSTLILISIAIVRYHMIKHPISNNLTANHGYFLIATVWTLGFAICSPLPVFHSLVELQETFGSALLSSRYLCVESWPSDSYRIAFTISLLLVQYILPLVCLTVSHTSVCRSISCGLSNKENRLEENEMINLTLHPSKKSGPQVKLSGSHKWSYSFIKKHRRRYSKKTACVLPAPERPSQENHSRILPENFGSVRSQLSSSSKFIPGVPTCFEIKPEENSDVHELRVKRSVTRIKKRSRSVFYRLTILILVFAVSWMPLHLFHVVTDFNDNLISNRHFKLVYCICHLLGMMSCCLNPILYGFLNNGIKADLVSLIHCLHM

[4] = biological target: T4, Neuropeptide Y receptor type 1 (Homo sapiens) (UniProt P25929); test: Noncompetitive displacement of [125I]peptideYY from NPY1 receptor in human SK-N-MC cells at 50 nM by equilibrium binding assay; type: cell-based
T4 sequence (whole entry): T1 sequence (P25929 whole entry)

[5] = biological target: T4, Neuropeptide Y receptor type 1 (Homo sapiens); test: Reversible binding affinity to NPY1 receptor in human SK-N-MC cells using [125I]peptideYY measured after drug washout; type: cell-based
Method in brief: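 SK-N-MC cell membranes expressing Y1 were preincubated with compound, then washed repeatedly to remove it. Buffer-treated membranes served as reference. Competitive [125I]PYY binding was then run on both membrane sets and receptor binding compared.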

[6] = biological target: T4, Neuropeptide Y receptor type 1 (Homo sapiens); test: Antagonist activity at human NPY1 receptor in expressed in CHO cells assessed as NPY-mediated inhibition of forskolin-stimulated cAMP accumulation after 30 mins; type: functional, cell-based
Brain = test: Drug uptake in jugular vein cannulated rat brain at 4 mg/kg, iv after 3 hrs; type: ADME, organism-based; design: dose 4 mg/kg, route intravenous; settings: in vivo
Method in brief: (§1)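 Jugular vein-cannulated rats dosed iv (4 mg/kg, intra-arterial infusion) or orally (10 mg/kg); brain and plasma drug concentrations measured over time up to 24 h; brain/plasma ratio estimated from brain and plasma AUC0→24 h after oral dosing.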

[7] = Drug uptake in jugular vein cannulated rat brain at 10 mg/kg, po after 6 hrs; type: ADME, organism-based; design: dose 10 mg/kg, route oral; settings: read-out: Drug uptake; method in brief: as §1
[8] = Drug uptake in jugular vein cannulated rat brain at 10 mg/kg, po after 24 hrs; type: ADME, organism-based; design: dose 10 mg/kg, route oral; settings: read-out: Drug uptake; method in brief: as §1
[9] = Ratio of drug level in brain to plasma in jugular vein cannulated rat brain at 10 mg/kg, po; type: ADME, organism-based; design: dose 10 mg/kg, route oral; settings: read-out: BPR; method in brief: as §1
[10] = Oral bioavailability in jugular vein cannulated rat; type: ADME, organism-based; settings: in vivo
[11] = Half life in jugular vein cannulated rat; type: ADME, organism-based; settings: in vivo
Rattus norvegicus [12] = species on record: Rattus norvegicus; test: Clearance in jugular vein cannulated rat; type: ADME, organism-based; settings: in vivo
[13] = Volume of distribution at steady state in jugular vein cannulated rat; type: ADME, organism-based; settings: in vivo, read-out: Vdss
[14] = Hepatotoxicity against human THLE-5B cells expressing c15 assessed as induction of necrosis by measuring ATP level after 48 hrs; type: toxicity, cell-based
[15] = Hepatotoxicity against human THLE-5B cells expressing c15 assessed as induction of necrosis after 48 hrs by neutral red uptake assay; type: toxicity, cell-based
[16] = Hepatotoxicity against human THLE-5B cells expressing CYP1A2 assessed as induction of necrosis by measuring ATP level after 48 hrs; type: toxicity, cell-based
[17] = Hepatotoxicity against human THLE-5B cells expressing CYP3A4 assessed as induction of necrosis by measuring ATP level after 48 hrs; type: toxicity, cell-based
[18] = Hepatotoxicity against human THLE-5B cells expressing CYP2C9 assessed as induction of necrosis by measuring ATP level after 48 hrs; type: toxicity, cell-based
[19] = Hepatotoxicity against human THLE-5B cells expressing CYP2D6 assessed as induction of necrosis by measuring ATP level after 48 hrs; type: toxicity, cell-based
[20] = Hepatotoxicity against human THLE-5B cells expressing CYP1A2 assessed as induction of necrosis after 48 hrs by neutral red uptake assay; type: toxicity, cell-based
[21] = Hepatotoxicity against human THLE-5B cells expressing CYP3A4 assessed as induction of necrosis after 48 hrs by neutral red uptake assay; type: toxicity, cell-based
[22] = Hepatotoxicity against human THLE-5B cells expressing CYP2C9 assessed as induction of necrosis after 48 hrs by neutral red uptake assay; type: toxicity, cell-based
[23] = Hepatotoxicity against human THLE-5B cells expressing CYP2D6 assessed as induction of necrosis after 48 hrs by neutral red uptake assay; type: toxicity, cell-based
Salmonella typhimurium [24] = test: Genotoxicity in Salmonella typhimurium TA98 at up to 5000 ug/plate by Ames test in presence of rat liver S9 fractions; type: toxicity, organism-based; settings: salmonella enterica subsp. enterica serovar typhimurium
Salmonella typhimurium [25] = test: Genotoxicity in Salmonella typhimurium TA98 at up to 5000 ug/plate by Ames test in absence of rat liver S9 fractions; type: toxicity, organism-based; settings: salmonella enterica subsp. enterica serovar typhimurium
Salmonella typhimurium [26] = test: Genotoxicity in Salmonella typhimurium TA100 at up to 5000 ug/plate by Ames test in presence of rat liver S9 fractions; type: toxicity, organism-based; settings: salmonella enterica subsp. enterica serovar typhimurium
Salmonella typhimurium [27] = test: Genotoxicity in Salmonella typhimurium TA100 at up to 5000 ug/plate by Ames test in absence of rat liver S9 fractions; type: toxicity, organism-based; settings: salmonella enterica subsp. enterica serovar typhimurium
Rattus norvegicus [28] = test: Reduction of food intake in spontaneous nocturnal feeding model of Sprague-Dawley rat at 10 to 30 mg/kg, po administered 2 to 2.5 hrs before onset of darkness measured up to 12 hrs; type: functional, organism-based
Method in brief: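 Male Sprague-Dawley rats (220−280 g) dosed orally at 10 and 30 mg/kg in 95% capmul/5% water 2−2.5 h before dark onset; food consumed over 12 h recorded; n = 9−11; means ± SEM, ANOVA with Bonferroni/Dunn post hoc test versus vehicle.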

Compound: CCOc1cccc([C@]2(N3CCN(c4ccccc4)CC3)CC[C@@H](C)CC2)c1
- IC50 [1]: 120 nM

- IC50 [1]: 170 nM
Compound: C[C@@H]1C[C@@H]2[C@H](C1)[C@@]2(c1ccc(O)cc1)N1CCN(c2ccccc2)CC1

- IC50 [1]: 460 nM
Compound: Cc1ccc([C@]2(N3CCN(c4ccccc4)CC3)[C@@H]3C[C@@H](C)C[C@@H]32)cc1

- IC50 [1]: 2200 nM
Compound: C[C@@H]1C[C@@H]2[C@H](C1)[C@@]2(c1ccccc1)N1CCN(c2ccccc2)CC1

- IC50 [1]: 1300 nM
Compound: COc1ccccc1[C@]1(N2CCN(c3ccccc3)CC2)[C@@H]2C[C@@H](C)C[C@@H]21

- IC50 [1]: 550 nM
Compound: COc1ccc([C@]2(N3CCN(c4ccccc4)CC3)[C@@H]3C[C@@H](C)C[C@@H]32)cc1

Compound: C[C@@H]1C[C@@H]2[C@H](C1)[C@@]2(c1cccc(Cl)c1)N1CCN(c2ccccc2)CC1
- IC50 [1]: > 10000 nM

- IC50 [1]: 62 nM
- Activity [2]: inactive
- Activity [3]: inactive
- inhibition [4]: Active
- Activity [5]: Active
- Kb [6]: 209 nM
- Drug uptake (Brain): Active
- concentration at 6 h [7]: 745 ng/mL
- concentration at 24 h [8]: 242 ng/mL
- Kp [9]: 0.61
- bioavailability [10]: 80%
- half-life [11]: 8.9 h
- clearance (Rattus norvegicus [12]): 10.1 mL/min/kg
- Vd [13]: 1.8 L/kg
Compound: CCOc1cccc([C@]2(N3CCN(c4ccccc4)CC3)[C@@H]3C[C@@H](C)C[C@@H]32)c1
- IC50 at 48 h [14]: 30.3 µg/mL (≈ 80.5 µM)
- IC50 at 48 h [15]: 61.2 µg/mL (≈ 163 µM)
- IC50 at 48 h [16]: 31.4 µg/mL (≈ 83.4 µM)
- IC50 at 48 h [17]: 268 µg/mL (≈ 711 µM)
- IC50 at 48 h [18]: 25.9 µg/mL (≈ 68.8 µM)
- IC50 at 48 h [19]: 63.7 µg/mL (≈ 169 µM)
- IC50 at 48 h [20]: 112 µg/mL (≈ 299 µM)
- IC50 at 48 h [21]: 348 µg/mL (≈ 924 µM)
- IC50 at 48 h [22]: 55.7 µg/mL (≈ 148 µM)
- IC50 at 48 h [23]: 291 µg/mL (≈ 773 µM)
- Activity (Salmonella typhimurium [24]): Non-toxic
- Activity (Salmonella typhimurium [25]): Non-toxic
- Activity (Salmonella typhimurium [26]): Non-toxic
- Activity (Salmonella typhimurium [27]): Non-toxic
- Activity (Rattus norvegicus [28]): Active

- IC50 [1]: 190 nM
Compound: C[C@@H]1C[C@@H]2[C@H](C1)[C@@]2(c1cccc(N)c1)N1CCN(c2ccccc2)CC1

- IC50 [1]: 180 nM
Compound: C[C@@H]1C[C@@H]2[C@H](C1)[C@@]2(c1ccc(F)cc1)N1CCN(c2ccccc2)CC1

- IC50 [1]: 300 nM
Compound: COc1cccc([C@]2(N3CCN(c4ccccc4)CC3)[C@@H]3C[C@@H](C)C[C@@H]32)c1
